# Assay outcomes from PubChem.
# An excerpt weighted towards active compounds, which were near 4.5% of everything screened.
# GPR7 antagonist: GPR7 receptor antagonists, primary screen, cell-based, fluorescence, single concentration; Neuropeptides B/W receptor type 1 (Homo sapiens), P48145; GPR7-expressing cells, fluorescence antagonist assay; inhibition, % at 4.4 µM; 290,000 tested, 1.1% active; in the data active = inhibition above about 16%, passing the limit was not always enough;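 also: cells stimulated with the agonist NPW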
# OX1R antag-1: antagonists of human orexin 1 receptor (OX1R); 330,000 tested, 1.8% active; inhibition, % at 6.6 µM; OX1R-expressing cells, FRET antagonist read-out; Orexin/Hypocretin receptor type 1 (Homo sapiens), O43613; in the data active = inhibition mostly above about 38%, no sharp cut-off; inactive = mostly below about 40%
# Target sequence (O43613 whole entry, looked up): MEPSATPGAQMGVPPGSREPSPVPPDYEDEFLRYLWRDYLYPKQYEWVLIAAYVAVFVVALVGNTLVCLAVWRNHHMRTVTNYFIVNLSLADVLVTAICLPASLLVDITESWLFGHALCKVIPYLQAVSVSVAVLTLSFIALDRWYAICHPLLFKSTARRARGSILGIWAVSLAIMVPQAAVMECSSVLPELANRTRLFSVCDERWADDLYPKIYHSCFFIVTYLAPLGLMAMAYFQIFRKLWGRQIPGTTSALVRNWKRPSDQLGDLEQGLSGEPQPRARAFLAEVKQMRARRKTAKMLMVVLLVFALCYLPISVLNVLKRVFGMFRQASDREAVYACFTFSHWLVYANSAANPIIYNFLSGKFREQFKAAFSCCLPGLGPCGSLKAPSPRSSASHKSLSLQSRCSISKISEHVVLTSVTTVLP
# TAAR1 agonist: human TAAR1 agonists, primary screen, Fluo-8 calcium fluorescence, CHO RD-HGA16 cells; Trace amine-associated receptor 1 (Homo sapiens), Q96RJ0; vehicle wells 0%, saturating PEA agonist 100%; activation, % at 3 µM; 360,000 tested, 0.99% active; AID 624467, 2012;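 active = activation above the mean activation of all test compounds in the run plus 3 SD, cut at about 38% in these data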
#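 Test system: RD-HGA16 (CHO) cells co-expressing Gα16 and hTAAR1; dosing: one-point dosing at 3 µM (nominal); timing: 17-24 h seeding, 75 min 37 °C dye, 30 min RT; signal: kinetic Fluo-8 calcium fluorescence; read-out basis: % activation relative to PEA EC100 response; controls: DMSO and PEA EC100; replicates: n 1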
# CHO parental Ca: ATP-evoked calcium signal inhibitors, parental CHO, primary screen, counter-screen for OX1R antagonist project, cell-based, fluorescence, Fluo-8 calcium dye | parental CHO-K1, ATP-induced calcium, Fluo-8 fluorescence | inhibition, % at 5.6 µM | 330,000 tested, 0.63% active | AID 463079, 2010;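 active = inhibition above that plate's mean sample inhibition plus 3 SD, cut at about 26% in these data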
#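 test system = CHO parental line | reagent = ATP stimulus | measured by = intracellular calcium via Fluo-8 no-wash fluorescent dye | control set = ATP and no-ATP DMSO wells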
# OX1R antag-2: OX1R (HCRTR1) antagonists, primary screen, fluorescence, CHO/OX1R cells, Fluo-8 calcium, orexin A; Orexin/Hypocretin receptor type 1 (Homo sapiens), O43613; Fluo-8 calcium fluorescence; inhibition, % at 5 µM; 330,000 tested, 0.43% active; AID 434989, 2010;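 active = inhibition above its plate's threshold, mean inhibition of all tested compounds on the plate plus 3 SD, cut at about 37% in these data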
# TAAR1 antag: human TAAR1 antagonists, primary screen, Fluo-8 calcium fluorescence, CHO RD-HGA16 cells; Trace amine-associated receptor 1 (Homo sapiens), Q96RJ0; antagonist; inhibition, % at 3 µM; 360,000 tested, 1.5% active; AID 624466, 2012;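 active = inhibition above a per-plate cutoff, the mean inhibition of test compounds on that plate plus 3 SD, cut at about 49% in these data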
#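 Test system: RD-HGA16 CHO cells with stable hTAAR1 and Gα16 / Probe or stimulus: EC80 β-phenethylamine stimulus / Times: seeding 17-24 h prior, 75-min 37 °C, 30-min RT dye loading / Detection: Fluo-8 calcium-sensitive fluorescence / Read-out basis: % inhibition scaled between DMSO and EC80 PEA controls / Repeats: singlicate, one well per test compound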
# Hits are given with their value; n = inactive; x = no result given.
SMILES,GPR7 antagonist,OX1R antag-1,TAAR1 agonist,CHO parental Ca,OX1R antag-2,TAAR1 antag
Cc1ccc(CNC(=O)CCn2cc(-c3ccc(C)cc3)nc2CCN)cc1,x,n,n,n,n,n
S=C(CN1CCCC1=S)NCCc1ccccc1,n,n,40,n,n,n
Cc1cccc(NS(=O)(=O)c2cc(C(=O)N3CCc4ccccc4C3)ccc2Cl)c1C,n,n,n,n,n,56
O=C(CCCCCCCC(=O)c1ccccc1)c1ccccc1,n,n,n,n,n,n
Cc1cc(/C=N/NC(N)=S)c(C)n1-c1ccc(Cl)c(Cl)c1,n,n,n,n,n,50.3
CC(=O)Nc1cccc(NC(=O)CSc2ncc(-c3ccccc3)[nH]2)c1,n,53,n,n,n,n
CSc1cccc(NC(=O)C2CCN(S(=O)(=O)c3ccc(F)cc3)CC2)c1,n,n,n,n,n,n
COc1cccc(-c2cnc3c(NC(C)=O)cc(-c4ccc(OC)c(OC)c4)cn23)c1,x,x,n,x,x,n
Cc1ccc2nc(CSc3nnc4ccccn34)cc(=O)n2c1,17.1,n,n,n,n,n
Cc1[nH]c2ccccc2c1/C=N/Nc1ccccc1[N+](=O)[O-],n,67,n,n,n,n
CSc1ccccc1NC(=O)C(=O)c1c[nH]c2ccccc12,n,48.0,n,n,n,n
C=CCNc1cccc2c1S(=O)(=O)N[C@@H](Cc1ccccc1)CO2,x,x,n,x,x,n
COc1cccc(C(=O)NNc2c3ccccc3nc3ccccc23)c1,n,42,n,n,n,n
CC(C)[C@@H]1CC[C@@H](C)C[C@H]1OC[B-](F)(F)F,x,x,n,x,x,n
CCN(CC)C(=O)c1ccc(S(=O)(=O)N2CCC(c3nc4ccccc4s3)CC2)cc1,n,37,n,n,n,n
O=C1/C(=C/c2cccs2)SC(=S)N1CC(=O)N1CCCCC1CCO (stereo not drawn),n,n,n,n,n,n
O=C(CCNS(=O)(=O)c1cccs1)NC1CCN(Cc2ccccc2)CC1,n,n,n,n,n,n
CCN(c1ccccc1)S(=O)(=O)c1cc(C(=O)O)ccc1C,n,n,n,n,n,n
Cc1ccc(S(=O)(=O)N2CCN(CC(=O)N3CCOCC3)CC2)cc1,n,n,n,n,n,n
NC(=O)c1ccc(SCC(=O)OCC(=O)N2CCN(C(=O)c3ccco3)CC2)c([N+](=O)[O-])c1,x,57.6,n,n,n,n
O=C(/C=C/c1cccc(O)c1)c1cccnc1,n,n,n,n,n,n
CCCc1cc(=O)[nH]c(SCc2nc3ccccc3o2)n1,n,n,n,n,n,n
CNC(=O)C[C@@H]1CC[C@@H]2[C@H](COC[C@H](O)CN2S(=O)(=O)c2ccccc2Cl)O1,x,x,n,x,x,n
CC1CCCN(C(=O)COC(=O)CSc2ccc(C(N)=O)cc2[N+](=O)[O-])C1 (stereo not drawn),x,74.2,n,n,n,n
Cc1ccc2nc(SCC(=O)c3ccc(Cl)s3)[nH]c2c1,n,56,n,n,n,n
C=CCOc1ccc(/C=C2/C(=O)ON=C2C)cc1OC,n,n,38,n,n,n
CN(C)c1ccc(/C=C/C(=O)c2ccccc2O)cc1,n,n,n,38,n,n
FC(F)(F)c1ccc(NC(=S)NCc2ccccc2)cc1,24,n,n,30,n,n
COCCNC(=O)C1CCCN(C(=O)c2cc(-c3ccccc3)cs2)CC1 (stereo not drawn),x,x,n,x,x,n
CCOc1ccc(OCCCC(=O)Nc2cc(Cl)ccc2-n2cncn2)cc1,x,n,n,n,n,58
